Results as given in ChEMBL document CHEMBL1143285, “Synthesis and biological evaluation of 2-phenylquinolones targeted at Tat/TAR recognition” (Bioorg Med Chem Lett, 2009).
Activity calls are given as the source filed them. The calls are words filed in the database; no cut-off is given here.

Columns and labels:
[1] = (§1) Inhibition of HIV Tat/TAR complex formation by fluorescence quenching assay; parameters: species or system Human immunodeficiency virus
[2] = tested on: Jurkat; assay: Cytotoxicity against human Jurkat cells at 100 uM after 72 hrs by MTT assay; format: cell-based
Summary of the method: (§2)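 MTT viability readout in CEM and Jurkat cells after 72 h incubation with compounds up to 100 µM; EC50 derived where applicable.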

[3] = Aqueous solubility in buffer; format: physicochemical
[4] = tested on: CCRF-CEM; assay: Cytotoxicity against human CEM cells at 100 uM after 72 hrs by MTT assay; format: cell-based; summary of the method: as §2
[5] = tested on: Human immunodeficiency virus 1; assay: Antiviral activity against HIV1 infected in human Jurkat cells assessed as compound uptake after 3 hrs by fluorescence assay; format: functional; parameters: concentration or dose not given beside the values
Summary of the method: (§3)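 Jurkat or CEM cells (2.5 × 10⁶/well) incubated in HBSS with compound at 100 µM, 3 h, 37 °C. Cells separated from medium by centrifugation through water-impermeable silicone-oil barrier, pellet lysed overnight in 0.1 M glycine–HCl pH 3.0, spun 5 min at 5600g. Compound in supernatant quantified by fluorescence at pH 3 against per-compound titration curve; reported as % uptake.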

[6] = tested on: Human immunodeficiency virus 1; assay: Antiviral activity against HIV1 infected in human CEM cells assessed as compound uptake after 3 hrs by fluorescence assay; format: functional, CCRF-CEM; summary of the method: as §3
[7] = tested on: Jurkat; assay: Cytotoxicity against human Jurkat cells after 72 hrs by MTT assay; format: cell-based; summary of the method: as §2
[8] = tested on: Human immunodeficiency virus; assay: as §1
[9] = tested on: Human immunodeficiency virus 1; assay: Antiviral activity against HIV1 infected in human Jurkat cells assessed as compound uptake after 3 hrs by fluorescence assay in presence of lipofectamine; format: functional

Question: Which results are given for `COc1cc(OC)c2c(=O)cc(-c3ccc(OCCCN)c(N)c3)n(C)c2c1`?
Answer: Ki [1]: 3850 nM; Activity [2]: Non-toxic; solubility [3]: Soluble; Activity [4]: Non-toxic

Question: With `COc1cc(OC)c2c(=O)cc(-c3ccc(OCCCN4CCCCC4)c(N)c3)n(C)c2c1` as the compound, how does the Ki [1] read?
Answer: 1950 nM

Question: And the Activity [5]?
Answer: 0.94%

Question: What about the Activity [2] of the same compound?
Answer: Non-toxic

Question: What about the solubility [3] of the same compound?
Answer: Soluble

Question: What about the Activity [4] of the same compound?
Answer: Non-toxic

Question: What about the Activity [6] of the same compound?
Answer: 1.8%

Question: With `COc1cc(OC)c2c(=O)cc(-c3ccc(OCCCN4CCCCC4)cc3)n(C)c2c1` as the compound, how does the Ki [1] read?
Answer: 1020 nM

Question: And the Activity [5]?
Answer: 3.27%

Question: And the solubility [3]?
Answer: Soluble

Question: What about the EC50 [7] of the same compound?
Answer: 94.7 µM

Question: With `COc1cc(OC)c2c(=O)cc(-c3ccc(OCCCN)c(NC(=O)CCc4cccnc4)c3)n(C)c2c1` as the compound, how does the Activity [8] read?
Answer: inactive

Question: And the Activity [2]?
Answer: Non-toxic

Question: And the solubility [3]?
Answer: Soluble

Question: And the Activity [4]?
Answer: Non-toxic

Question: Which Activity [8] does the source give for `COc1cc(OC)c2c(=O)cc(-c3ccc(O)c(N)c3)n(C)c2c1` here?
Answer: inactive

Question: What about the Activity [5] of the same compound?
Answer: 25%

Question: What about the Activity [2] of the same compound?
Answer: Non-toxic

Question: And the solubility [3]?
Answer: Soluble

Question: What about the Activity [4] of the same compound?
Answer: Non-toxic

Question: Which results are given for `Cn1cc(C(=O)O)c(=O)c2cc(N)c(N3CCN(c4ccccn4)CC3)cc21`?
Answer: Ki [1]: 2180 nM; Activity [5]: 23.2%; Activity [2]: Non-toxic; solubility [3]: Soluble; Activity [4]: Non-toxic; Activity [6]: 7.5%; Activity [9]: <=40%

Question: For `COc1cc(OC)c2c(=O)cc(-c3ccc(OCCCN4CCCCC4)c(NC(=O)CCCN(C)C)c3)n(C)c2c1`, which Ki [1] is on record?
Answer: 2600 nM

Question: And the Activity [2]?
Answer: Non-toxic

Question: And the solubility [3]?
Answer: Soluble

Question: And the Activity [4]?
Answer: Non-toxic

Question: For `COc1cc(OC)c2c(=O)cc(-c3ccc(OCCCN4CCN(C)CC4)c(NC(=O)CCCN(C)C)c3)n(C)c2c1`, which Activity [8] is on record?
Answer: inactive

Question: What about the Activity [2] of the same compound?
Answer: Non-toxic

Question: And the solubility [3]?
Answer: Soluble

Question: And the Activity [4]?
Answer: Non-toxic

Question: For `COc1cc(OC)c2c(=O)cc(-c3ccc(OCCCN)c(NC(=O)CCCN(C)C)c3)n(C)c2c1`, which Ki [1] is on record?
Answer: 3030 nM

Question: What about the Activity [5] of the same compound?
Answer: 0.67%

Question: And the Activity [2]?
Answer: Non-toxic

Question: And the solubility [3]?
Answer: Soluble

Question: And the Activity [4]?
Answer: Non-toxic

Question: And the Activity [6]?
Answer: 1.2%

Question: Which Ki [1] does the source give for `COc1cc(OC)c2c(=O)cc(-c3ccc(OCCCN4CCN(C)CC4)c(N)c3)n(C)c2c1` here?
Answer: 1580 nM

Question: What about the Activity [5] of the same compound?
Answer: 0.82%

Question: What about the Activity [2] of the same compound?
Answer: Non-toxic

Question: What about the solubility [3] of the same compound?
Answer: Soluble

Question: What about the Activity [4] of the same compound?
Answer: Non-toxic

Question: What about the Activity [6] of the same compound?
Answer: 1.1%
